Test results as given in ChEMBL document CHEMBL4354843, “Structure-Based Design of a Potent and Selective Covalent Inhibitor for SRC Kinase That Targets a P-Loop Cysteine” (J Med Chem, 2020).

What was measured:
MDA-MB-231 = test: Antiproliferative activity against human MDA-MB-231 cells assessed as reduction in cell viability incubated for 72 hrs by cell-titer glo assay; details: MDA-MB-231, 72 h
[1] = Half life in B6 mouse at 5 mg/kg, ip; format: ADME, organism-based; details: in vivo
Method in brief: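 PK in B6 mice. Single 5 mg/kg intraperitoneal dose in 5% DMSO/95% D5W. Half-life and AUC reported.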

[2] = molecular target: Activin receptor type-2A (Homo sapiens) (UniProt P27037); test: Binding affinity to wild-type human ACVR2A (V171 to T499 residues) expressed in bacterial expression system assessed as residual binding level at 1 uM by Kinomescan method relative to control
Method in brief: (§1)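 Active-site-directed KinomeScan competition binding panel covering 468 kinases, compound tested at 1 μM. Each readout is the kinase signal remaining with compound, expressed as a percentage of the DMSO control. […]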

[3] = molecular target: Cyclin-dependent kinase 11A (Homo sapiens) (UniProt Q9UQ88); test: Binding affinity to wild-type human partial length CDC2L2 (D391 to K730 residues) expressed in bacterial expression system assessed as residual binding level at 1 uM by Kinomescan method relative to control
[4] = test system: Epidermal growth factor receptor (Homo sapiens), P00533 [UNDEFINED MUTATION]; test: Binding affinity to human partial length EGFR L747-S752del/P753S mutant expressed in bacterial expression system assessed as residual binding level at 1 uM by Kinomescan method relative to control
Method in brief: (§2)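 KinomeScan active site-directed competition binding panel (468 kinases), compound tested at 1 μM. Result expressed as remaining kinase signal versus DMSO control (percent of control).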

[5] = molecular target: Ephrin type-B receptor 6 (Homo sapiens) (UniProt O15197); test: Binding affinity to wild-type human partial length EPHB6 (Q634 to P948 residues) expressed in mammalian expression system assessed as residual binding level at 1 uM by Kinomescan method relative to control
Method in brief: (§3)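 Active-site-directed competition binding panel of 468 kinases (KinomeScan), compound at 1 μM. The read-out is kinase remaining bound, given as a percentage of the DMSO control. […]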

[6] = molecular target: Receptor tyrosine-protein kinase erbB-4 (Homo sapiens) (UniProt Q15303); test: Binding affinity to wild-type human partial length ERBB4 (L690 to K994 residues) expressed in bacterial expression system assessed as residual binding level at 1 uM by Kinomescan method relative to control; method in brief: as §3
[7] = molecular target: Fibroblast growth factor receptor 1 (Homo sapiens, UniProt P11362); test: Binding affinity to wild-type human partial length FGFR1 (P357 to V669 residues) expressed in bacterial expression system assessed as residual binding level at 1 uM by Kinomescan method relative to control
[8] = test system: Receptor-type tyrosine-protein kinase FLT3 (Homo sapiens), P36888 [K663Q]; test: Binding affinity to human partial length FLT3 K663Q mutant (V592 to Y969 residues) expressed in bacterial expression system assessed as residual binding level at 1 uM by Kinomescan method relative to control; method in brief: as §2
[9] = molecular target: Glycogen synthase kinase-3 beta (Homo sapiens) (UniProt P49841); test: Binding affinity to wild-type human full length GSK3B (M1 to T433 residues) expressed in mammalian expression system assessed as residual binding level at 1 uM by Kinomescan method relative to control
Method in brief: (§4)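 KinomeScan, an active site-directed competition binding panel of 468 kinases. The test compound was at 1 μM. The readout is remaining kinase binding as a percentage of the DMSO control. Scores above 35% were treated as weak binding and not listed.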

[10] = molecular target: Serine/threonine-protein kinase STK11 (Homo sapiens) (UniProt Q15831); test: Binding affinity to wild-type human full length LKB1 (M1 to Q433 residues) expressed in bacterial expression system assessed as residual binding level at 1 uM by Kinomescan method relative to control; method in brief: as §1
[11] = molecular target: Mitogen-activated protein kinase kinase kinase 4 (Homo sapiens) (UniProt Q9Y6R4); test: Binding affinity to wild-type human partial length MAP3K4 (G1319 to E1608 residues) expressed in bacterial expression system assessed as residual binding level at 1 uM by Kinomescan method relative to control
[12] = molecular target: Mitogen-activated protein kinase kinase kinase kinase 2 (Homo sapiens) (UniProt Q12851); test: Binding affinity to wild-type human partial length MAP4K2 (M1 to G318 residues) expressed in mammalian expression system assessed as residual binding level at 1 uM by Kinomescan method relative to control
[13] = molecular target: Mitogen-activated protein kinase kinase kinase 9 (Homo sapiens) (UniProt P80192); test: Binding affinity to wild-type human partial length MLK1 (V88 to W426 residues) expressed in bacterial expression system assessed as residual binding level at 1 uM by Kinomescan method relative to control
[14] = molecular target: Serine/threonine-protein kinase NLK (Homo sapiens) (UniProt Q9UBE8); test: Binding affinity to wild-type human full length NLK (M13 to E527 residues) expressed in bacterial expression system assessed as residual binding level at 1 uM by Kinomescan method relative to control; method in brief: as §4
[15] = molecular target: Mitogen-activated protein kinase 11 (Homo sapiens) (UniProt Q15759); test: Binding affinity to wild-type human full length p38-beta (M1 to Q364 residues) expressed in bacterial expression system assessed as residual binding level at 1 uM by Kinomescan method relative to control; method in brief: as §4
[16] = molecular target: Cyclin-dependent kinase 15 (Homo sapiens) (UniProt Q96Q40); test: Binding affinity to wild-type human full length PFTAIRE2 (M1 to W384 residues) expressed in bacterial expression system assessed as residual binding level at 1 uM by Kinomescan method relative to control
Method in brief: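 Active-site-directed competition binding panel (KinomeScan) covering 468 kinases. Test agent was screened at 1 μM. The read-out is the remaining kinase signal expressed relative to a DMSO control. Scores above 35%, taken as weak binding, were not reported.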

[17] = molecular target: Protein kinase C iota type (Homo sapiens) (UniProt P41743); test: Binding affinity to wild-type human partial length PRKCI (H215 to V587 residues) expressed in mammalian expression system assessed as residual binding level at 1 uM by Kinomescan method relative to control; method in brief: as §3
[18] = molecular target: Ribosomal protein S6 kinase alpha-3 (Homo sapiens) (UniProt P51812); test: Binding affinity to wild-type human partial length N- terminal RSK2 kinase domain 1 (M1 to D394 residues) expressed in mammalian expression system assessed as residual binding level at 1 uM by Kinomescan method relative to control
[19] = molecular target: SRSF protein kinase 3 (Homo sapiens) (UniProt Q9UPE1); test: Binding affinity to wild-type human partial length SRPK3 (P41 to P567 residues) expressed in bacterial expression system assessed as residual binding level at 1 uM by Kinomescan method relative to control
[20] = molecular target: Serine/threonine-protein kinase tousled-like 1 (Homo sapiens) (UniProt Q9UKI8); test: Binding affinity to wild-type human partial length TLK1 (K447 to A754 residues) expressed in bacterial expression system assessed as residual binding level at 1 uM by Kinomescan method relative to control

Sequence of Activin receptor type-2A (Homo sapiens) (P27037 whole entry, the tested form may be a part): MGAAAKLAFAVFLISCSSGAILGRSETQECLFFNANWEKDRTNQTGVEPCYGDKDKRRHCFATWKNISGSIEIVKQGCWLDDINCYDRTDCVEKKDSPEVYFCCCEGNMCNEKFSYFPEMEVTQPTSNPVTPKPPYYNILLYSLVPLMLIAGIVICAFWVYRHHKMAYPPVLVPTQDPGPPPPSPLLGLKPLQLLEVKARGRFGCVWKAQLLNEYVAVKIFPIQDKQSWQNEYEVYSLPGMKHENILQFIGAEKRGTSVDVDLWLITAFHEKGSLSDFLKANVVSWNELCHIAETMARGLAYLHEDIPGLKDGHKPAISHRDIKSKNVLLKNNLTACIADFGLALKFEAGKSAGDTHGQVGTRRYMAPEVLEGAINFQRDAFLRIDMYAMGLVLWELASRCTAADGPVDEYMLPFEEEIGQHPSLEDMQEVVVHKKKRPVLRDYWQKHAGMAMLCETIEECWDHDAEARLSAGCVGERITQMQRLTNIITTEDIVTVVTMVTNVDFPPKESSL
Sequence of Mitogen-activated protein kinase kinase kinase 9 (Homo sapiens) (P80192 whole entry, looked up, the tested form may be a part): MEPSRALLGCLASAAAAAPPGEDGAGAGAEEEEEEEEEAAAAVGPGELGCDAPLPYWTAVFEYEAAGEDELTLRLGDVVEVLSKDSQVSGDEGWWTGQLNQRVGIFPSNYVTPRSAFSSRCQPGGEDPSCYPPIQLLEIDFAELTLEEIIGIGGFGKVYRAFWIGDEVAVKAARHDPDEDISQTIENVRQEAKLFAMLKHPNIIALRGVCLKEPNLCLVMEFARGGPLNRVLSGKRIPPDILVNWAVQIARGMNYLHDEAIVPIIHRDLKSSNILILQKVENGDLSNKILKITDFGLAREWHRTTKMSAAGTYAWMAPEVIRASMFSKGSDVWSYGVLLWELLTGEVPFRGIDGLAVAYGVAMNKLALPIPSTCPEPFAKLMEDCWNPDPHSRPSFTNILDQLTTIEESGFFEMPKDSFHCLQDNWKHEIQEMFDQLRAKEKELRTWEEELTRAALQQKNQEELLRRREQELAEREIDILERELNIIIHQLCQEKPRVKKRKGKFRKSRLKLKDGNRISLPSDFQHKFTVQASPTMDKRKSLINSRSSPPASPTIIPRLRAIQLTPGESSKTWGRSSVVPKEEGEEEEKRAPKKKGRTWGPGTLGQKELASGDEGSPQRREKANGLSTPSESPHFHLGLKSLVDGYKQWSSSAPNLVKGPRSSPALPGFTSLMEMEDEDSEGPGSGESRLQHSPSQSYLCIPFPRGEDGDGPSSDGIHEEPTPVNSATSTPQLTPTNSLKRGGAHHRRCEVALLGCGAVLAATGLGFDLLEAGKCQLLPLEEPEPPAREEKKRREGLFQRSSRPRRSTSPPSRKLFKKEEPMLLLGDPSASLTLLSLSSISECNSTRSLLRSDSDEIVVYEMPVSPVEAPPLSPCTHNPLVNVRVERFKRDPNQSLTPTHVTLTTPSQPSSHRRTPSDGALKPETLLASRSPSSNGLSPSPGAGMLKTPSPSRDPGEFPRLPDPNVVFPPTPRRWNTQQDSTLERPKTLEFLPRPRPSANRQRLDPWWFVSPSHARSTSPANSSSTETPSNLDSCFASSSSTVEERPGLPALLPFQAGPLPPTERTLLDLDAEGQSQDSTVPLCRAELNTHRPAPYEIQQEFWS
Sequence of Mitogen-activated protein kinase 11 (Homo sapiens) (Q15759 whole entry, the tested form may be a part): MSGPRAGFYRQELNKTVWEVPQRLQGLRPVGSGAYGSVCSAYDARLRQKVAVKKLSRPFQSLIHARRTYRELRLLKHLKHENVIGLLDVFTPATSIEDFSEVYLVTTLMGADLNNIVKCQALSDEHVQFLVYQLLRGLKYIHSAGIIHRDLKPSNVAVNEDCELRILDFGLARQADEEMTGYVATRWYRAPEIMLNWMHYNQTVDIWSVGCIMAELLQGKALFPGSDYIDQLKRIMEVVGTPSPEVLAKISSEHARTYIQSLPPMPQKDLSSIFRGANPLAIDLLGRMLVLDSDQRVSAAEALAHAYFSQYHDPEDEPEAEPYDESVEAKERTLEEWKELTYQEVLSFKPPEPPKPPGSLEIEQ
Sequence of Mitogen-activated protein kinase kinase kinase kinase 2 (Homo sapiens) (Q12851 whole entry, the tested form may be a part): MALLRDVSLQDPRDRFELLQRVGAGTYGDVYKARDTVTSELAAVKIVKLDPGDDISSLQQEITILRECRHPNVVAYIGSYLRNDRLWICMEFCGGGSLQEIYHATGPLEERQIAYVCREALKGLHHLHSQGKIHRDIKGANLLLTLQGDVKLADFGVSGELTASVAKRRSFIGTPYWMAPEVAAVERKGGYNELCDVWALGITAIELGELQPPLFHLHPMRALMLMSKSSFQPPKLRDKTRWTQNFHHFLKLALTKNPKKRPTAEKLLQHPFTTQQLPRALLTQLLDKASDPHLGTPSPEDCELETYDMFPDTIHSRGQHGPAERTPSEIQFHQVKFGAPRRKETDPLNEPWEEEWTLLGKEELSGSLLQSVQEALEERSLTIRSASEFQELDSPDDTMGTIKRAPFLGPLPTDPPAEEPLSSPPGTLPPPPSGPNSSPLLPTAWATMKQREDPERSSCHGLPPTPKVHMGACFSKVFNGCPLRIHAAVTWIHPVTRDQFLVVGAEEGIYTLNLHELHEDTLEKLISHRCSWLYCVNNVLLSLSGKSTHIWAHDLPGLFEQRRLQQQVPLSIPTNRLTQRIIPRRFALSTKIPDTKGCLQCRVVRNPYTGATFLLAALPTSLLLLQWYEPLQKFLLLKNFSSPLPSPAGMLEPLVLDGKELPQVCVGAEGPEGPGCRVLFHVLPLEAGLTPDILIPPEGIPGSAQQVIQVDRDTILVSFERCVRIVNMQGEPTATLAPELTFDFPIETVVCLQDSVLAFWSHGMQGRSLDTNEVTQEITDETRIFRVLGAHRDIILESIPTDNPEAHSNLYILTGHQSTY
Sequence of Glycogen synthase kinase-3 beta (Homo sapiens) (P49841 whole entry, looked up, the tested form may be a part): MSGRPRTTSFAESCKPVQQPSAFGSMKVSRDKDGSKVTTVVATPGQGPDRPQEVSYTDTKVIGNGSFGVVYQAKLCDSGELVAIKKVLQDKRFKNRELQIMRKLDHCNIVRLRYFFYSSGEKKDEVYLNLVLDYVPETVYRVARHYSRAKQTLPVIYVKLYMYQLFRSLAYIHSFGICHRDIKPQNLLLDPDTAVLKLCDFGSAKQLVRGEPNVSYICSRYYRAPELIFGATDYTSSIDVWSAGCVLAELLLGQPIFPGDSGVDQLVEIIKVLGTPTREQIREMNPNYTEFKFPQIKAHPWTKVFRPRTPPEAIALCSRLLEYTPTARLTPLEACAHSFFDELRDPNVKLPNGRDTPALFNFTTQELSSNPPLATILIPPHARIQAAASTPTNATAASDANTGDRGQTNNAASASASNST
Sequence of Fibroblast growth factor receptor 1 (P11362 22-822 limits assumed): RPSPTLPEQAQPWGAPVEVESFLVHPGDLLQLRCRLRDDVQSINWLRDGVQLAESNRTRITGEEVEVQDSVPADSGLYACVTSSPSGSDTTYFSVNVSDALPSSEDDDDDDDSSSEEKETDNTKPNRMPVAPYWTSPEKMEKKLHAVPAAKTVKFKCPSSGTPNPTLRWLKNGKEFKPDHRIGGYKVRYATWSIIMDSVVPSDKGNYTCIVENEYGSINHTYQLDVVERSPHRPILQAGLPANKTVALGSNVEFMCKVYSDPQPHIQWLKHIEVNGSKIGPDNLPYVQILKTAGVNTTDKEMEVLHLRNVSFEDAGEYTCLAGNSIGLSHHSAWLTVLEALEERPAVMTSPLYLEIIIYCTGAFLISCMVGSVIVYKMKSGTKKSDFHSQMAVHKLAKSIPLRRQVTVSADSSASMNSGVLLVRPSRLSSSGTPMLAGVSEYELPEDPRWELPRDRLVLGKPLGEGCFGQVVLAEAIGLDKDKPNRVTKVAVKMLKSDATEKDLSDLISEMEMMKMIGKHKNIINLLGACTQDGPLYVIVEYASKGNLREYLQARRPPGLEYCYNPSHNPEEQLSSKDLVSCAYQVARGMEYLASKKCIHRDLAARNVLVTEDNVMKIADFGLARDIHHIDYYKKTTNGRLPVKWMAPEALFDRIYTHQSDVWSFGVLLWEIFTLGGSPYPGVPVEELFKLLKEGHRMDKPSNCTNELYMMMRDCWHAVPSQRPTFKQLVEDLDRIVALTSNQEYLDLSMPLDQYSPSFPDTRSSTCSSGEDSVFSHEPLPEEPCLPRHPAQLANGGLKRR
Sequence of Protein kinase C iota type (Homo sapiens) (P41743 whole entry, the tested form may be a part): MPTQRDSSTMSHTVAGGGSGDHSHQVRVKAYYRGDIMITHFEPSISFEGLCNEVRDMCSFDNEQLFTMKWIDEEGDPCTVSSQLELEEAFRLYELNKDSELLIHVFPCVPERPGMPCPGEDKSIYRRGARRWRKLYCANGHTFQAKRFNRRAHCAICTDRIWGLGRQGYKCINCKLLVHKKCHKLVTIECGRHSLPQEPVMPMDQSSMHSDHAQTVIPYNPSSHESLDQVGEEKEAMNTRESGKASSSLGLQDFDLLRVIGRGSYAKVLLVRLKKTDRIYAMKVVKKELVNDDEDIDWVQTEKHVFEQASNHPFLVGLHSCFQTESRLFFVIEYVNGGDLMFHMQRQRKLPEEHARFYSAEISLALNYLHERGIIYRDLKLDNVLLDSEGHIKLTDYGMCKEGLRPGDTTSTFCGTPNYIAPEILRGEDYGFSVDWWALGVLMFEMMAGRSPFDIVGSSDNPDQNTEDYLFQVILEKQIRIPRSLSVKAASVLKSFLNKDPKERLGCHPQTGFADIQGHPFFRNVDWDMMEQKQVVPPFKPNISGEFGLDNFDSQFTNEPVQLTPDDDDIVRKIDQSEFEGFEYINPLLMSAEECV
Sequence of Serine/threonine-protein kinase STK11 (Homo sapiens) (Q15831 whole entry, the tested form may be a part): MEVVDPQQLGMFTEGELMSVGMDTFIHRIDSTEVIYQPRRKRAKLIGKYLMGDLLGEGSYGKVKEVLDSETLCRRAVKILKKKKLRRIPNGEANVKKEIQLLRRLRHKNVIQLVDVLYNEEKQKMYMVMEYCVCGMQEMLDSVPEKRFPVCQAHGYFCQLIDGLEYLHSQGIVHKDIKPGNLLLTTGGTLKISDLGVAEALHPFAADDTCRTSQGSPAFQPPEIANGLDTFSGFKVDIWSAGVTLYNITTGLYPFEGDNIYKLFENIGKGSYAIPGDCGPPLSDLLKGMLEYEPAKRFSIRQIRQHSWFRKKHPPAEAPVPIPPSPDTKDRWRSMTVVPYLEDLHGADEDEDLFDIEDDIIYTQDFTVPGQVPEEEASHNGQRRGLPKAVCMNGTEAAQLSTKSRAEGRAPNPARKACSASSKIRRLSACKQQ

C=CC(=O)Nc1ccccc1Nc1nc(Nc2ccc(N3CCN(C)CC3)cc2)ncc1C(=O)Nc1c(C)cccc1Cl
IC50 (MDA-MB-231): 300 nM | half-life [1]: 1.29 h | Activity [2]: 100% | Activity [3]: 100% | Activity [4]: 74% | Activity [5]: 6% | Activity [6]: 6.6% | Activity [7]: 100% | Activity [8]: 100% | Activity [9]: 98% | Activity [10]: 100% | Activity [11]: 65% | Activity [12]: 100% | Activity [13]: 100% | Activity [14]: 76% | Activity [15]: 98% | Activity [16]: 100% | Activity [17]: 94% | Activity [18]: 75% | Activity [19]: 100% | Activity [20]: 100%
